From ChEMBL document CHEMBL2086289, “Anti-HIV activity of semisynthetic derivatives of andrographolide and computational study of HIV-1 gp120 protein binding” (Eur J Med Chem, 2012) come the findings set out here.

Data set [1] can be described thus: Cytotoxicity against human TZM-bl cells after 48 hrs by MTT assay. Format: cell-based. The procedure, abridged:
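TZM-bl cells seeded at 6.0 × 10³/well and incubated 24 h at 37 °C, 5% CO₂. They were then exposed to four compound concentrations (4, 20, 100, 500) or solvent for 48 h. MTT was added for 4 h at 37 °C, followed by overnight solubilization in SDS/DMF/PBS. Absorbance read at 570 nm with a 690 nm reference. Viability was scored relative to untreated cells, and CC50 came from nonlinear curve fitting.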
(Formazan colour is commonly taken as a measure of viable cells.)

Data set [2] in a line: Therapeutic index, ratio of CC50 for human TZM-bl cells to IC50 for HIV1. The data set is classed as cell-based. As to conditions: read-out: Ratio CC50/IC50. In short, it runs like this:
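Ratio of CC50 from the 48 h MTT assay in TZM-bl cells to IC50 from the NL4.3 luciferase infectivity assay in TZM-bl cells.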

The subject of data set [3] is Human immunodeficiency virus 1. Nature of the data set: Antiviral activity against HIV1 in human TZM-bl cells assessed as viral infectivity by luciferase assay. The data set is classed as functional, organism-based. The settings on record: Human immunodeficiency virus 1, TZM-bl. In short, it runs like this:
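TZM-bl cells seeded at 4.0 × 10⁴/well and held overnight. CXCR4-tropic HIV-1 NL4.3 (MOI 0.05) was pre-incubated with compound or solvent for 1 h at 37 °C, then added in duplicate for 4 h and washed off. Cells got fresh medium with compound for 48 h, then lysis and luciferase chemiluminescence. AZT served as positive control. IC50 is the concentration giving 50% inhibition of infection versus infected untreated cells.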

Data set [4] in a line: Inhibition of HIV1 gp120 expressed in human HL2/3 cells assessed as Hl2/3 cell fusion to compound-treated human TZM-bl cells after 48 hrs by luciferase assay. The data set is classed as cell-based, Human immunodeficiency virus 1. In short, it runs like this:
(§1)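 Either HL2/3 cells (HeLa-derived, expressing HIV-1 HxB2 Env plus Tat, Gag, Rev and Nef; G418-maintained) or TZM-bl cells were pre-treated with compound, then washed. Treated cells were co-cultured with the untreated partner line at 1:1 (1.0 × 10⁵ cells/well) for 48 h at 37 °C, 5% CO₂. Luciferase activity was measured and inhibition scored relative to no-compound co-cultures, with Bicyclam as reference. IC50 is the concentration giving 50% inhibition of luciferase expression.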

Data set [5] concerns the target Human immunodeficiency virus type 1 reverse transcriptase (Human immunodeficiency virus 1) (UniProt Q72547). Nature of the data set: Inhibition of HIV1 reverse transcriptase at 50 uM by ELISA. In short, it runs like this: (§2)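 Single-concentration screens run with commercial kits per the manufacturers' protocols. RT was measured by ELISA kit, with nevirapine 1 mM as positive control. HIV-1 protease was measured by a protease assay kit, with saquinavir 1 mM as positive control.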
(In general: In an ELISA, binding on a coated surface is turned into a signal by an enzyme label.)

Data set [6] can be described thus: (§3) Inhibition of HIV1 gp120 expressed in human HL2/3 cells assessed as compound-treated HL2/3 cell fusion to human TZM-bl cells after 48 hrs by luciferase assay. The data set is classed as cell-based, Human immunodeficiency virus 1. The procedure, abridged: as §1
For data set [7], the system named is TZM-bl. The description is as §3. Format: cell-based. As to conditions: Human immunodeficiency virus 1. The procedure, abridged:
as §1

Data set [8] addresses Protease (Human immunodeficiency virus 1) (UniProt Q9YQ12). Nature of the data set: Inhibition of HIV1 protease at 50 uM by ELISA. The procedure, abridged: as §2
For data set [9], the system named is Human immunodeficiency virus 1. As to the kind of experiment: Antiviral activity against HIV1 assessed as inhibition of syncytia formation. The data set is classed as functional, organism-based.
Setting [10] is: Human immunodeficiency virus 1, TZM-bl, 48 h, read-out: IC50.

Calls of active or inactive are those of the source. No cut-off for these calls is given here.

Usually CC50 stands for the concentration giving 50% cytotoxicity. Lower therefore signals harm at low concentration.

Protease (Human immunodeficiency virus 1), sequence (Q9YQ12 as listed by the source): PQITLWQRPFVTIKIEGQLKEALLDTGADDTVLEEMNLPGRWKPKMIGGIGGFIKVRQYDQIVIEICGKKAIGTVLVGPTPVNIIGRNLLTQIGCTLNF

Regarding `C=C1CC[C@@H]2[C@]3(C)COC(c4ccc(Cl)cc4)O[C@@H]3CC[C@@]2(C)[C@@H]1C/C=C1/C(=O)OC[C@H]1O` (some centres not stated), the CC50 at 48 h in data set [1] came to 440 µM. Further, the selectivity ratio in data set [2] was found to be 44. In addition, the IC50 in data set [3] (read-out: IC50) is 9.94 µM; in [3] (read-out: pIC50 (converted)), 10 µM.
For `C=C1CC[C@@H]2[C@](C)(COC(=O)NS(=O)(=O)c3ccc(C)cc3)[C@H](O)CC[C@@]2(C)[C@@H]1C/C=C1/C(=O)OC[C@H]1O` the same measures were 2040 µM, 978, 2.08 µM and 2.09 µM.
As to `C=C1CC[C@@H]2[C@]3(C)COC(c4cccc([N+](=O)[O-])c4)O[C@@H]3CC[C@@]2(C)[C@@H]1C/C=C1/C(=O)OC[C@H]1O` (some centres not stated), the IC50 entry was “Not Active” in data set [4] (tzm-bl), 0.51 µM in data set [3] (read-out: IC50), 0.513 µM in data set [3] (read-out: pIC50 (converted)) and 1.6 µM in [6] (setting [10]). Besides, the CC50 at 48 h in data set [1] amounted to 745 µM. Besides, the selectivity ratio in [2] is 1460. The inhibition result in data set [5] and in data set [8] was “inactive” each time. The inhibition entry in data set [7] was “Dose-dependent effect”. In addition, the inhibition entry in data set [9] was “Active”.
As to `C=C1CC[C@@H]2[C@]3(C)COC(c4ccc(O)c(OC)c4)O[C@@H]3CC[C@@]2(C)[C@@H]1C/C=C1/C(=O)OC[C@H]1O` (some centres not stated), the CC50 at 48 h in data set [1] was found to be 59 µM. Besides, the selectivity ratio in [2] amounted to 10. Also, the IC50 was 6.09 µM in [3] (read-out: IC50) and 6.03 µM in [3] (read-out: pIC50 (converted)).
The molecule `C=C1CC[C@@H]2[C@]3(C)COC(c4ccc(O)cc4)O[C@@H]3CC[C@@]2(C)[C@@H]1C/C=C1/C(=O)OC[C@H]1O` (some centres not stated) registered a CC50 at 48 h in [1] of 50 µM. The selectivity ratio in [2] came out at 24. Further, the IC50 in data set [3] (read-out: IC50) is 2.1 µM; in data set [3] (read-out: pIC50 (converted)), 2.09 µM.
For `C=C1CC[C@@H]2[C@](C)(CO)[C@H](O)CC[C@@]2(C)[C@@H]1C/C=C1/C(=O)OC[C@H]1O` [ANDROGRAPHOLIDE], the IC50 result in data set [4] (tzm-bl) was “Not Active”; in data set [3] (read-out: IC50), 0.59 µM; in data set [3] (read-out: pIC50 (converted)), 0.589 µM; in data set [6] (setting [10]), 1.7 µM. Besides, it took 1700 µM to reach half-maximal cytotoxicity in [1] (CC50 at 48 h). Also, in [2], the selectivity ratio was found to be 2880. Besides, the inhibition entry in [5] and in [8] was “inactive” each time. In addition, the inhibition result in [7] is “Dose-dependent effect”. Moreover, the inhibition entry in data set [9] is “Active”.
Consider `C=C1CC[C@@H]2[C@](C)(CO)[C@H](O)CC[C@@]2(C)[C@@H]1C/C=C1/C(=O)OC[C@H]1OC(=O)c1ccccc1O`, for which half-maximal cytotoxicity in data set [1] (CC50 at 48 h) was put at 1080 µM. The selectivity ratio in [2] was 12. Besides, the values for the IC50 in [3] (read-out: IC50) and in data set [3] (read-out: pIC50 (converted)) were 84.2 µM and 85.1 µM, respectively.
The molecule `C=C1CC[C@@H]2[C@]3(C)COC(c4ccc5c(c4)OCO5)O[C@@H]3CC[C@@]2(C)[C@@H]1C/C=C1/C(=O)OC[C@H]1O` (some centres not stated) came in with a CC50 at 48 h in data set [1] of 1650 µM. Besides, the selectivity ratio in data set [2] is 599. In addition, the IC50 in data set [3] (read-out: IC50) and in [3] (read-out: pIC50 (converted)) was 2.75 µM each time.
In data set [1], `C=C1CC[C@@H]2[C@]3(C)COC(c4ccc(O)cc4O)O[C@@H]3CC[C@@]2(C)[C@@H]1C/C=C1/C(=O)OC[C@H]1O` (some centres not stated) yielded a CC50 at 48 h of 179 µM. Also, the selectivity ratio in data set [2] came out at 164. Further, the IC50 in data set [3] (read-out: IC50) is 1.09 µM; in data set [3] (read-out: pIC50 (converted)), 1.1 µM.
On to `C=C(C)[C@@H]1CC[C@]2(C(=O)NCCCCCCCC(=O)N[C@@H](CC(C)C)[C@H](O)CC(=O)O)CC[C@]3(C)[C@H](CC[C@@H]4[C@@]5(C)CC[C@H](O)C(C)(C)[C@@H]5CC[C@]43C)[C@@H]12`, for which the IC50 in data set [3] (read-out: IC50) and in data set [3] (read-out: pIC50 (converted)) was 0.1 µM in each case.
In the case of `C=C1CC[C@@H]2[C@](C)(CO)[C@H](O)CC[C@@]2(C)[C@@H]1C/C=C1/C(=O)OC[C@H]1OC(=O)c1ccc(Cl)nc1Cl`, the IC50 result in data set [4] (tzm-bl) is “Not Active”; in data set [3] (read-out: IC50), 0.83 µM; in [3] (read-out: pIC50 (converted)) it was 0.832 µM; in data set [6] (setting [10]) it was 1.1 µM. Moreover, in data set [1], it took 10400 µM to reach half-maximal cytotoxicity (CC50 at 48 h). For the same molecule, the selectivity ratio in data set [2] was 12500. Besides, the inhibition entry in data set [5] and in [8] was “inactive” each time. Besides, in [7], the inhibition entry is “Dose-dependent effect”. Moreover, the inhibition result in data set [9] was “Active”.
Consider `Br.c1cc(CN2CCCNCCNCCCNCC2)ccc1CN1CCCNCCNCCCNCC1`, for which the IC50 was 1.6 µM in data set [4] (setting [10]) and “Not Active” in data set [6] (tzm-bl).
